The text below walks through data of ChEMBL document CHEMBL3232746, “Diamidine compounds for selective inhibition of protein arginine methyltransferase 1” (J Med Chem, 2014).

Structures are written as SMILES. pIC50: −log10 of the molar value. Activity calls are given as the source filed them. The calls are words filed in the database; no cut-off is given here.

The target of assay [1] is T1, Histone-arginine methyltransferase CARM1 (Homo sapiens, UniProt Q86X55).
T1 sequence (Q86X55 whole entry): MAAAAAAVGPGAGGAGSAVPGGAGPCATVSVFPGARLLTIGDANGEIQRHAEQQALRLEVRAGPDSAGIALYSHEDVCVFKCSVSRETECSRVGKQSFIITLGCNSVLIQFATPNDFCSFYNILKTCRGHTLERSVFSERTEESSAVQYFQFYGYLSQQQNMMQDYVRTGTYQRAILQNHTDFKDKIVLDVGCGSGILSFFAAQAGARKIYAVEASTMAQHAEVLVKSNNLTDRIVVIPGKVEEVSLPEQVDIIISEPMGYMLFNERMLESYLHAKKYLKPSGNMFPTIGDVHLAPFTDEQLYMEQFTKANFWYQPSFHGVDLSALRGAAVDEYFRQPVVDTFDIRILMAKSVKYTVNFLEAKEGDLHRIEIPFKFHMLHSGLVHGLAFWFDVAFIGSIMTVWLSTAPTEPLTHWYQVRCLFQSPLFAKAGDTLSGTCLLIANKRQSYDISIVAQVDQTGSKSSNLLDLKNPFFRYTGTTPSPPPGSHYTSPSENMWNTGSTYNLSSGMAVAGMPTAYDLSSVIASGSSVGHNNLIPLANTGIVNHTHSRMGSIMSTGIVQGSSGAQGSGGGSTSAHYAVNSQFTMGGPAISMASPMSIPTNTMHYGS
As to the kind of experiment: Inhibition of GST-tagged CARM1 (unknown origin) using [3H]SAM and histone H3.1 as substrate at 20 uM after 1 hr by P81 filter binding assay.

Assay [2] has as its target Protein arginine N-methyltransferase 6 (Homo sapiens, UniProt Q96LA8). As to the kind of experiment: Inhibition of His6x-tagged PRMT6 (unknown origin) using [3H]SAM and histone H3.1 as substrate at 20 uM after 1 hr by P81 filter binding assay. Summed up:
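P81 filter-binding assay with 1 μM histone H3.1 as acceptor and 0.5 μM [3H]SAM in 50 mM HEPES pH 8.0, 50 mM NaCl, 1 mM EDTA, 0.5 mM DTT; enzyme, SAM and inhibitor preincubated 5 min, then substrate added; 1 h at 30 °C; methylation by scintillation counting.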

Assay [3] deals with T2, Protein arginine N-methyltransferase 5 (Homo sapiens, UniProt O14744). As to the kind of experiment: Inhibition of HA-tagged recombinant PRMT5 (unknown origin) expressed in HEK293T cells using [3H]SAM and histone H4 (1 to 20) as substrate after 8 mins by P81 filter binding assay. Also noted: species or system HEK-293T. Summed up:
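HA-PRMT5 from HEK293T co-transfected with PRMT5 and WDR77 plasmids, HA-bead purified; 0.04 μM enzyme, 0.5 μM [3H]SAM, 1 μM H4(1–20) in HEPES pH 8.0 buffer; inhibitor preincubated with enzyme and SAM 5 min before peptide start; 8 min at 30 °C; P81 disks washed in NaHCO3 pH 9.0, scintillation counted; IC50 over varied inhibitor concentrations.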

Assay [4] has as its target T3, Protein arginine N-methyltransferase 1 (Homo sapiens, UniProt Q99873). As to the kind of experiment: Inhibition of His6x-tagged recombinant PRMT1 (unknown origin) expressed in Escherichia coli BL21(DE3) using [3H]SAM and histone H4 (1 to 20) as substrate at 20 uM after 8 mins by P81 filter binding assay. In a few lines:
(§1)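 Enzyme 0.04 μM (His-PRMT1 purified on Ni-NTA, or HA-PRMT5 co-expressed with WDR77 in 293T and purified on HA beads). Assay used 0.5 μM [3H]SAM and 1 μM H4(1–20) in 50 mM HEPES pH 8.0, 50 mM NaCl, 1 mM EDTA, 0.5 mM DTT. Preincubation 5 min at room temperature, then 8 min at 30 °C. P81 filter binding with scintillation counting. Compared with no-inhibitor control.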
Target sequence in this assay (Q99873 whole entry, looked up): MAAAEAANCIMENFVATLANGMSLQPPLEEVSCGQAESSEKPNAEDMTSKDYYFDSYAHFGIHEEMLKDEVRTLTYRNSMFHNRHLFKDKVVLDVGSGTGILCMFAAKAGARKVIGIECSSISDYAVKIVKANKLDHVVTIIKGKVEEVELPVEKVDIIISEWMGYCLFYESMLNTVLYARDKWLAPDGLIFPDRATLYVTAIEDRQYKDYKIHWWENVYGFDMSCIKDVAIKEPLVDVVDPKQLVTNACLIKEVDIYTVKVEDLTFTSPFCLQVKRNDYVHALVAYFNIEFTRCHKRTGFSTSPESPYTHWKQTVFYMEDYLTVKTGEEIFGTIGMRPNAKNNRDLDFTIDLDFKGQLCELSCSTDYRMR

For assay [5], the target named is T2, Protein arginine N-methyltransferase 5. As to the kind of experiment: Inhibition of HA-tagged recombinant PRMT5 (unknown origin) expressed in HEK293T cells using [3H]SAM and histone H4 (1 to 20) as substrate at 20 uM after 8 mins by P81 filter binding assay. Summed up:
as §1

Assay [6] deals with T3, Protein arginine N-methyltransferase 1. As to the kind of experiment: Inhibition of His6x-tagged recombinant PRMT1 (unknown origin) expressed in Escherichia coli BL21(DE3) using [3H]SAM and histone H4 (1 to 20) as substrate after 8 mins by P81 filter binding assay.
Target sequence in this assay (Q99873 whole entry): as the sequence (Q99873 whole entry, looked up) above
The subject of another assay is HEL. As to the kind of experiment: Antiproliferative activity against human HEL cells harboring JAK2 V617F mutant assessed as cell viability at 20 uM measured everyday for 3 days by CellTiter-Glo assay. The assay is classed as functional, cell-based. In a few lines:
(§2)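 RPMI + 10% FBS culture; 1000–1500 cells seeded per well; 20 μM compound or matching DMSO volume added; CellTiter-Glo luminescence read at 0, 24, 48, 72 h after treatment; viability expressed as percent of viable cells relative to DMSO-treated control.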

Assay [7] has as its target T3, Protein arginine N-methyltransferase 1. As to the kind of experiment: Inhibition of PRMT1 in human 293T cells assessed as reduction of GFP-ALY methylation by Western blot analysis. Type of assay: cell-based. Summed up: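 GFP-ALY stably expressing 293T cells in DMEM + 10% FBS, treated 15 h with 20 μM compound; lysed on ice in NP-40 buffer; GFP-ALY pulled down on GFP antibody beads; SDS-PAGE and Western blot with ASYM24 methylarginine antibody, equal GFP-ALY loading.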
Target sequence in this assay (Q99873 whole entry, looked up): as above

The species entered for the next assay is Homo sapiens. As to the kind of experiment: Antiproliferative activity against human CHRF-288-11 cells harboring trisomy 21 assessed as cell viability at 20 uM measured everyday for 3 days by CellTiter-Glo assay. The assay is classed as functional, cell-based. Summed up:
as §2

Another assay deals with MOLM-13. As to the kind of experiment: Antiproliferative activity against human MOLM13 cells with MLL-AF9 translocation assessed as cell viability at 20 uM measured everyday for 3 days by CellTiter-Glo assay. The assay is classed as functional, cell-based. In a few lines:
as §2

The test system of the next assay is Jurkat. As to the kind of experiment: Antiproliferative activity against human Jurkat cells assessed as cell viability at 20 uM measured everyday for 3 days by CellTiter-Glo assay. The assay is classed as functional, cell-based. In a few lines: as §2
Assay [8] concerns the target T3, Protein arginine N-methyltransferase 1. As to the kind of experiment: Competitive inhibition of His6x-tagged recombinant PRMT1 (unknown origin) expressed in Escherichia coli BL21(DE3) using [3H]SAM and histone H4 (1 to 20) as substrate by double reciprocal plot analysis. Summed up: (§3)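 Radiometric P81 filter-binding kinetics in 50 mM HEPES pH 8.0, 50 mM NaCl, 1 mM EDTA, 0.5 mM DTT, 30 °C; inhibitor at 0, 10, 20, 30, 40 μM; initial velocities with H4-20 varied at 3 μM [3H]SAM, or [3H]SAM varied at 15 μM H4-20; Michaelis–Menten and double-reciprocal analysis giving Kis and Kii.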
Target sequence in this assay (Q99873 whole entry, looked up): as above

Assay [9] has the same target. As to the kind of experiment: Inhibition of His6x-tagged recombinant PRMT1 (unknown origin) expressed in Escherichia coli BL21(DE3) using fluorescein-labeled histone H4 (1 to 20) as substrate at 10 to 50 uM after 8 mins by competitive fluorescence anisotropy binding assay. In a few lines:
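0.2 μM fluorescein-labelled H4(1–20) and 2 μM PRMT1 in P81 assay buffer (HEPES pH 8.0); inhibitor titrated in until signal plateaued; anisotropy read at excitation 498 nm, emission 524 nm.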
Target sequence in this assay (Q99873 whole entry, looked up): as above

Assay [10] shares this target. As to the kind of experiment: Uncompetitive inhibition of His6x-tagged recombinant PRMT1 (unknown origin) expressed in Escherichia coli BL21(DE3) using [3H]SAM and histone H4 (1 to 20) as substrate by double reciprocal plot analysis. In a few lines:
as §3
Target sequence in this assay (Q99873 whole entry, looked up): as above

Another assay has as its system HL-60. As to the kind of experiment: Antiproliferative activity against human HL60 cells with PML-RAR alpha translocation assessed as cell viability at 20 uM measured everyday for 3 days by CellTiter-Glo assay. Type of assay: functional, cell-based. In a few lines:
as §2

The next assay has as its system CMY. As to the kind of experiment: Antiproliferative activity against human CMY cells harboring trisomy 21 assessed as cell viability at 20 uM measured everyday for 3 days by CellTiter-Glo assay. Type of assay: functional, cell-based. In a few lines: as §2

Protein arginine N-methyltransferase 6, sequence (Q96LA8 whole entry): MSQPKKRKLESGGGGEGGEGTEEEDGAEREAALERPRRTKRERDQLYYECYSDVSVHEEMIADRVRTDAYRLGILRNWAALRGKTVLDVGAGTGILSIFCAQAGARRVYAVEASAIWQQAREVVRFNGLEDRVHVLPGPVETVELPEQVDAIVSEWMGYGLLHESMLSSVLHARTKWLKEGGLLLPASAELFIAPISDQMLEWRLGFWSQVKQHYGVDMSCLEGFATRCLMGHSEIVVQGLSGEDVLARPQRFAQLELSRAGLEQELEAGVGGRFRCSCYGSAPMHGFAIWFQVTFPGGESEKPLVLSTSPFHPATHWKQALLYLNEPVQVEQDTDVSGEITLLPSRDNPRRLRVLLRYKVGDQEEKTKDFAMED
T2 sequence (O14744 whole entry): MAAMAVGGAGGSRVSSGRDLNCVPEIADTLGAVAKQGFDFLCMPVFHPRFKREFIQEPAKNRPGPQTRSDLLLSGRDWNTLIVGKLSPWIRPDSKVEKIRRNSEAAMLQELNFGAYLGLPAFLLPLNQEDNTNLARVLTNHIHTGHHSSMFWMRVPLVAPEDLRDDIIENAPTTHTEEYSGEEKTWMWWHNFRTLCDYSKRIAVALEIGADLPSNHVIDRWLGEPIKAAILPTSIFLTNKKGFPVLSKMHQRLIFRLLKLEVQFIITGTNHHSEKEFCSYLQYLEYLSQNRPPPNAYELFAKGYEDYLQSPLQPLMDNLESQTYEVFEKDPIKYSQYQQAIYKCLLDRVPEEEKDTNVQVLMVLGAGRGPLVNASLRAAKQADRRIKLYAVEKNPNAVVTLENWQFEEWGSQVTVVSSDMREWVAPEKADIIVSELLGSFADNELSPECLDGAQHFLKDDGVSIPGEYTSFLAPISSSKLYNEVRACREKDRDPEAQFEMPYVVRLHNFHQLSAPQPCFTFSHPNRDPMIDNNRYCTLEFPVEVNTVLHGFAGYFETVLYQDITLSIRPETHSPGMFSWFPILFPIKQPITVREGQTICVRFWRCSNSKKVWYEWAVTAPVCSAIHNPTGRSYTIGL

For the compound `N=C(N)c1ccc(/C=C/c2ccc(C(=N)N)cc2)cc1` [STILBAMIDINE], the pIC50 in assay [1] was 3.40; in assay [2], 3.76; in assay [3] it was 4.36.
As for `N=C(N)c1ccc(-c2ccc(-c3ccc(OCCCCCCCCOc4ccc(-c5ccc(-c6ccc(C(=N)N)cc6)o5)cc4)cc3)o2)cc1`, the inhibition in assay [4] and in assay [5] was greater than 85% throughout.
Turning to `N=C(N)c1ccc(-c2ccc(-c3ccc(C(=N)N)nc3)o2)cc1`, the negative-log IC50 (pIC50) was less than 3.40 in [1], 5.14 in assay [6], 3.68 in assay [2] and 3.73 in [3].
On to `N=C(N)c1ccc(-c2ccc(-c3ccc(C(=N)N)cc3)o2)cc1` [FURAMIDINE], for which the inhibition result in the assay with HEL is “inactive”. Moreover, the inhibition result (in assay [7]; in the assay listed under Homo sapiens; in the assay with MOLM-13; in the assay on Jurkat; in assay [9]; in the assay with HL-60) was “Active” in each case. Moreover, the inhibition entry with CMY is “Active”. The inhibition in [4] is greater than 75%; in [5], 11%. Further, the Kis in assay [8] turned out to be 2.6 µM. The pIC50 in [1] was less than 3.40; in assay [6], 5.03; in [2] it was 3.55; in assay [3], 3.78. The Kii in assay [10] is 26 µM.
`N=C(N)c1ccc(-c2ccc(-c3ccc(C(=N)N)c(F)c3)o2)cc1F`: the inhibition result in assay [4] and in assay [5] was “Active” in each case.
